Measurements reported in ChEMBL document CHEMBL1151452, “Novel trypanocidal analogs of 5'-(methylthio)-adenosine” (Antimicrob Agents Chemother, 2008).
The source made the active and inactive calls. No cut-off for these calls is given here.

Legend:
[1] = system: Trypanosoma brucei brucei; test: Activity at bloodstream Trypanosoma brucei brucei 5'-deoxy-5'-(methylthio)-adenosine phosphorylase by spectrophotometry in presence of 50 mM PO4- relative to control; conditions: LAB 110 EATRO
Method in brief: (§1)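 Enzyme was a cell-free extract of bloodstream trypanosomes harvested from rats. It was prepared by freeze-thawing three times in dry ice-methanol, spinning at 5,000 × g for 10 min, and dialysing 1 h (0.05 M Tris-HCl, 0.1 mM EDTA, 1 mM 2-mercaptoethanol, pH 7.4) to remove phosphate. The mix held 0 or 50 mM potassium phosphate pH 7.4, xanthine oxidase and 25–500 μM substrate. Adenine-derived 2,8-dihydroxyadenine was read at 305 nm over 1 h at 37°C. Activity is expressed relative to MTA.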

[2] = system: Trypanosoma brucei brucei; test: Antitrypanosomal activity against bloodstream form of Trypanosoma brucei brucei LAB 110 EATRO after 48 hrs by Z1 zoulter counter; assay type: functional, organism-based; conditions: for IC50: Trypanosoma brucei, LAB 110 EATRO, 48 h
Method in brief: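 Bloodstream forms were grown axenically in HMI-18 (IMDM with 1 μM hypoxanthine and 20% horse serum). Compounds were dissolved in water or DMSO, with final DMSO ≤0.3%. […] Parasites were counted by Coulter counter.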

[3] = system: Trypanosoma brucei brucei; test: Activity at bloodstream Trypanosoma brucei brucei 5'-deoxy-5'-(methylthio)-adenosine phosphorylase by spectrophotometry relative to control; parameters: concentration or dose not given beside the values; conditions: LAB 110 EATRO; method in brief: as §1
[4] = organism: Mus musculus; test: Activity at mouse liver 5'-deoxy-5'-(methylthio)-adenosine phosphorylase; parameters: concentration or dose not given beside the values
[5] = system: Trypanosoma brucei brucei; test: Growth stimulation of diamidine and melarsoprol-resistant bloodstream form of Trypanosoma brucei brucei isolate KETRI 243-As10-3 at 100 uM after 48 hrs by Z1 zoulter counter; assay type: functional, organism-based
[6] = system: Trypanosoma brucei rhodesiense; test: Growth stimulation of pentamidine and melarsoprol-resistant bloodstream form of Trypanosoma brucei rhodesiense isolate KETRI 243 at 100 uM after 48 hrs by Z1 zoulter counter

For `OCCSC[C@H]1O[C@@H](n2cnc3c(F)ncnc32)[C@H](O)[C@@H]1O`, the Activity [1] was 42%, the IC50 [2] was > 100 µM and the Activity [3] was 60%.
`Nc1ncnc2c1ncn2[C@@H]1O[C@H](CSCCCO)[C@@H](O)[C@H]1O` was tested, and the Activity [1] was 72.5%, the IC50 [2] was 170 µM and the Activity [3] was 27.4%.
With `CNC[C@H]1O[C@@H](n2cnc3c(N)ncnc32)[C@H](O)[C@@H]1O` the Activity [1] was 4%, the IC50 [2] was > 100 µM and the Activity [3] was 0%.
`Nc1nc(F)nc2c1ncn2[C@@H]1O[C@H](CSCCO)[C@@H](O)[C@H]1O` showed an Activity [1] of 148%, an IC50 [2] of 1.9 µM and an Activity [3] of 106%.
In the case of `Nc1ncnc2c1ncn2C[C@@H](O)CSCCO`, the IC50 [2] is reported as > 100 µM.
In the case of `CC(=O)OCCSC[C@H]1O[C@@H](n2cnc3c(N)nc(N)nc32)[C@H](OC(C)=O)[C@@H]1OC(C)=O`, the IC50 [2] is reported as 12.5 µM.
With `CC(=O)O[C@@H]1[C@H](OC(C)=O)[C@@H](CSCCF)O[C@H]1n1cnc2c(N)ncnc21` the IC50 [2] was 0.83 µM.
In the case of `CC(=O)OCCSC[C@H]1O[C@@H](n2cnc3c(C)ncnc32)[C@H](OC(C)=O)[C@@H]1OC(C)=O`, the IC50 [2] is reported as 9.3 µM.
`OCCSC[C@H]1O[C@@H](n2cnc3c2ncn2ccnc32)[C@H](O)[C@@H]1O` was tested, and the Activity [1] was 56%, the IC50 [2] was > 100 µM and the Activity [3] was 62%.
For `Nc1ncnc2c1ccn2[C@@H]1O[C@H](CSCCO)[C@@H](O)[C@H]1O`, the Activity [1] was 0%, the IC50 [2] was 0.042 µM and the Activity [3] was 0%.
In the case of `Nc1ncnc2c1ncn2[C@@H]1O[C@H](CSCCO)[C@@H](O)[C@H]1O`, the Activity [1] is reported as 96%, the IC50 [2] is reported as 0.54 µM and the Activity [3] is reported as 100%.
`CSC[C@H]1O[C@@H](n2ccc3c(NC(C)=O)ncnc32)[C@H](OC(C)=O)[C@@H]1OC(C)=O` gave an IC50 [2] of 46 µM.
Work on `Nc1ncnc2c1ncn2[C@@H]1O[C@H](CSCCF)[C@@H](O)[C@H]1O` yielded an Activity [1] of 75.3%, an IC50 [2] of 0.2 µM and an Activity [3] of 29.3%. For the same compound, the Activity [4] was 64%.
For `Nc1ncnc2c1ncn2COCCSCCO`, the Activity [1] was 56%, the IC50 [2] was 64 µM and the Activity [3] was 78%.
With `CC(=O)OCCSC[C@H]1O[C@@H](n2cnc3c(F)ncnc32)[C@H](OC(C)=O)[C@@H]1OC(C)=O` the IC50 [2] was > 100 µM.
`Nc1ncnc2c1ncn2[C@H]1C[C@H](O)[C@@H](CSCCO)O1` was tested, and the Activity [5] was “Active”, the Activity [1] was 100% and the IC50 [2] was > 100 µM. It also gave an Activity [3] of 81%.
Compound `Nc1ncnc2c1ncn2[C@@H](CO)O[C@@H](CO)CSCCO` has an Activity [1] of 44%, an IC50 [2] of 14 µM and an Activity [3] of 0%.
`CC(=O)OCCSC[C@@H]1C[C@@H](OC(C)=O)[C@H](n2cnc3c(N)ncnc32)O1` was tested, and the IC50 [2] was 0.64 µM.
For `CC(=O)OCCSC[C@H]1O[C@@H](n2cnc3c(N)ncnc32)C[C@@H]1OC(C)=O`, the IC50 [2] was 22 µM.
In the case of `Nc1ncnc2c([C@@H]3N[C@H](CSCCO)[C@@H](O)[C@H]3O)c[nH]c12`, the IC50 [2] is reported as > 10 µM.
`CC(=O)OCCSC[C@H]1O[C@@H](n2cnc3c2ncn2ccnc32)[C@H](OC(C)=O)[C@@H]1OC(C)=O` showed an IC50 [2] of 35 µM.
`Cc1ncnc2c1ncn2[C@@H]1O[C@H](CSCCO)[C@@H](O)[C@H]1O` showed an Activity [1] of 2%, an IC50 [2] of 24.5 µM and an Activity [3] of 25%.
For `CC(=O)OCCSC[C@H]1O[C@@H](n2cnc3c(N)ncnc32)[C@H](OC(C)=O)[C@@H]1OC(C)=O`, the IC50 [2] was 0.32 µM.
`CCCSC[C@H]1O[C@@H](n2cnc3c(N)ncnc32)[C@H](O)[C@@H]1O` gave an Activity [1] of 57.5%, an IC50 [2] of 46 µM and an Activity [3] of 26%. The Activity [4] was 100%.
`CC(=O)OCCSC[C@H](COC(C)=O)O[C@H](COC(C)=O)n1cnc2c(N)ncnc21` gave an IC50 [2] of 5.3 µM.
Compound `Nc1ncnc2c1ncn2[C@H]1CC[C@@H](CSCCO)O1` has an Activity [1] of 17%, an IC50 [2] of 100 µM and an Activity [3] of 18%.
With `NCCCSC[C@H]1O[C@@H](n2cnc3c(N)ncnc32)[C@H](O)[C@@H]1O` the Activity [1] was 46%, the IC50 [2] was > 100 µM and the Activity [3] was 60%.
`Nc1ncnc2c1ncn2C[C@H](O)CSCCO` was tested, and the IC50 [2] was 60 µM.
`Nc1ncnc2c1ncn2[C@@H]1O[C@H](CSCCCF)[C@@H](O)[C@H]1O` was tested, and the Activity [1] was 47.5%, the IC50 [2] was 120 µM and the Activity [3] was 31.3%. For the same compound, the Activity [4] was 64%.
`COC(=O)CSC[C@H]1O[C@@H](n2cnc3c(N)ncnc32)[C@H](O)[C@@H]1O` gave an Activity [1] of 84%, an IC50 [2] of 130 µM and an Activity [3] of 34%.
With `CC(=O)OCCSC[C@H]1O[C@@H](n2cnc(C(N)=O)n2)[C@H](OC(C)=O)[C@@H]1OC(C)=O` the IC50 [2] was 26.5 µM.
In the case of `Nc1ncnc2c1nnn2[C@@H]1O[C@H](CSCCO)[C@@H](O)[C@H]1O`, the IC50 [2] is reported as 7 µM.
Work on `Nc1nc(N)c2ncn([C@@H]3O[C@H](CSCCO)[C@@H](O)[C@H]3O)c2n1` yielded an Activity [1] of 29%, an IC50 [2] of 3.9 µM and an Activity [3] of 18%.
`NCCSC[C@H]1O[C@@H](n2cnc3c(N)ncnc32)[C@H](O)[C@@H]1O` was tested, and the IC50 [2] was > 100 µM and the Activity [6] was “Active”.
For `CSC[C@H]1O[C@@H](n2cnc3c(N)ncnc32)[C@H](O)[C@@H]1O` [METHYLTHIOADENOSINE], the Activity [1] was 100%, the IC50 [2] was 100 µM and the Activity [3] was 100%. For the same compound, the Activity [4] was 100%.
In the case of `NC(=O)c1ncn([C@@H]2O[C@H](CSCCO)[C@@H](O)[C@H]2O)n1`, the Activity [1] is reported as 61%, the “inhibition (INH)” value [2] is reported as 9% and the Activity [6] is reported as “Active”. It also gave an Activity [3] of 70%.
`Nc1ncnc2c1ncn2[C@@H]1O[C@H](CSCCO)C[C@H]1O` gave an Activity [1] of 39.4%, an IC50 [2] of 12.5 µM and an Activity [3] of 37.8%.
`OCCSC[C@H]1O[C@@H](n2cnc3cncnc32)[C@H](O)[C@@H]1O` gave an Activity [1] of 11%, an IC50 [2] of 34 µM and an Activity [3] of 4%.
For `CC(=O)OCCSC[C@H]1O[C@@H](n2cnc3cncnc32)[C@H](OC(C)=O)[C@@H]1OC(C)=O`, the IC50 [2] was 3.65 µM.
With `CC(=O)OCCSC[C@H]1O[C@@H](n2ccc3c(N)ncnc32)[C@H](OC(C)=O)[C@@H]1OC(C)=O` the IC50 [2] was 0.145 µM.
In the case of `OCCSC[C@H]1O[C@@H](n2cnc3c(O)ncnc32)[C@H](O)[C@@H]1O`, the Activity [1] is reported as 0%, the IC50 [2] is reported as > 100 µM and the Activity [3] is reported as 0%.
`CCSC[C@H]1O[C@@H](n2cnc3c(N)ncnc32)[C@H](O)[C@@H]1O` was tested, and the Activity [1] was 76.2%, the Activity [3] was 26.9% and the Activity [4] was 100%.
`CC(=O)OCCSC[C@H]1O[C@@H](n2cnc3c(N)nc(F)nc32)[C@H](OC(C)=O)[C@@H]1OC(C)=O` showed an IC50 [2] of 2.75 µM.
Work on `CSC[C@H]1O[C@@H](n2ccc3c(N)ncnc32)[C@H](O)[C@@H]1O` yielded an Activity [1] of 0%, an IC50 [2] of 67 µM and an Activity [3] of 0%.
